Values belong to the molecule of their own block, whether it stands above or below them. Active and inactive are the calls of the source. The rule behind the calls is not given here.
Columns and labels:
[1] = tested on: MDA-MB-231; experiment: Cytotoxicity against human MDA-MB-231 cells assessed as reduction in cell viability incubated for 24 hrs by resazurin assay; format: functional, cell-based
Outline: (§1)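 Cell lines kept at 37 °C in humidified 5% CO2. Cells exposed to compounds for 24 h with DMSO control; viability measured by resazurin assay. Mean ± SEM, n = 3.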

[2] = tested on: Platelet; experiment: Antiplatelet activity in human platelets assessed as inhibition of U46619-induced platelet aggregation upto 40 uM by turbidimetric analysis; format: functional, cell-based
[3] = tested on: A549; experiment: Cytotoxicity against human A549 cells assessed as reduction in cell viability incubated for 24 hrs by resazurin assay; format: functional, cell-based; outline: as §1
[4] = tested on: Platelet; experiment: Antiplatelet activity in human platelets assessed as inhibition of collagen-induced platelet aggregation upto 40 uM by turbidimetric analysis; format: functional, cell-based
[5] = tested on: RPMI-8226; experiment: Cytotoxicity against human RPMI-8226 cells assessed as reduction in cell viability incubated for 24 hrs by resazurin assay; format: functional, cell-based; outline: as §1
[6] = tested on: Platelet; experiment: Antiplatelet activity against tumor cells-stimulated human platelets assessed as inhibition of RPMI-8226 cells-induced platelet aggregation at 100 uM by turbidometric aggregometry; format: functional, cell-based
Outline: (§2)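 Washed human platelets from ACD-anticoagulated blood of healthy volunteers, stirred at 1200 rpm, 37 °C, in 0.375% plasma. Aggregation was induced by A549 (1 × 10^4 cells/mL), MDA-MB-231 (1 × 10^2 cells/mL) or RPMI8226 (1 × 10^5 cells/mL) cells. Read-out is the maximal increase in light transmission by turbidimetric aggregometry. n = 3.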

[7] = tested on: Platelet; experiment: Antiplatelet activity against tumor cells-stimulated human platelets assessed as inhibition of MDA-MB-231 cells-induced platelet aggregation at 100 uM by turbidometric aggregometry; format: functional, cell-based; outline: as §2
[8] = tested on: Platelet; experiment: Inhibition of tumor cell-induced platelet secretion in human platelets assessed as inhibition of A549-induced PDGF secretion at 100 uM by ELISA; format: functional, cell-based
Outline: (§3)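 Washed human platelets were co-incubated with A549 cells under TCIPA conditions (0.375% plasma, stirred, 37 °C) for 25 min in the aggregometer, then centrifuged at 13,000g for 1 min. Supernatant PDGF-BB measured by ELISA and ATP by bioluminescent assay. Mean ± SEM, at least three independent experiments.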

[9] = tested on: Platelet; experiment: Antiplatelet activity in human platelets assessed as inhibition of U46619-induced platelet aggregation by turbidimetric analysis; format: functional, cell-based
Outline: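 Washed human platelets from ACD-anticoagulated volunteer blood, stimulated with U46619 (1 μM). Aggregation measured turbidimetrically under stirring (1200 rpm) at 37 °C as the maximal increase in light transmission.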

[10] = tested on: Platelet; experiment: Inhibition of tumor cell-induced platelet secretion in human platelets assessed as inhibition of A549-induced ATP secretion at 100 uM by bioluminescent assay; format: functional, cell-based; outline: as §3
[11] = tested on: Platelet; experiment: Antiplatelet activity against tumor cells-stimulated human platelets assessed as inhibition of A549 cells-induced platelet aggregation at 100 uM by turbidometric aggregometry; format: functional, cell-based; outline: as §2
[12] = molecular target: T1, Protein disulfide-isomerase A4 (Homo sapiens, UniProt P13667); experiment: Inhibition of human recombinant ERp72 assessed as inhibition of E-GSH formation using Di-E-GSSG as substrate measured for 60 mins in presence of DTT by fluorescence based analysis
T1 sequence (P13667 whole entry): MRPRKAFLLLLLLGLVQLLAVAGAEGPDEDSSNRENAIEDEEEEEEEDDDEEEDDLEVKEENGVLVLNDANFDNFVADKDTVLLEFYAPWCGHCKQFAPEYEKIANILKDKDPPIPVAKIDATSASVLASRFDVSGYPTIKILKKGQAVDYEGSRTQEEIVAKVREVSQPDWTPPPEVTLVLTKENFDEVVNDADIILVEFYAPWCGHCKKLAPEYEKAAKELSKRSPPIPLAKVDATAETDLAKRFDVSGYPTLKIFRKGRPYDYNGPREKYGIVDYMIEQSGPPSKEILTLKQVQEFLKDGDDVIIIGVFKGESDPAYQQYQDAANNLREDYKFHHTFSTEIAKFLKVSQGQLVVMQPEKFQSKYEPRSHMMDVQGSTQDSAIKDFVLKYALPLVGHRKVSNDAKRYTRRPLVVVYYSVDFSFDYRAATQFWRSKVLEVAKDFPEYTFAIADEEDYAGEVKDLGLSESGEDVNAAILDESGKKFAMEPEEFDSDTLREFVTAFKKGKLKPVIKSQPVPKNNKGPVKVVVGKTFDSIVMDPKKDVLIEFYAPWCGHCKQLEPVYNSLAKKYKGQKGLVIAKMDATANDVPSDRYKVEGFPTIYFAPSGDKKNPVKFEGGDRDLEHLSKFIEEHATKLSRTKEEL
Outline: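 Recombinant human ERp72 reductase activity measured with Di-E-GSSG substrate, started with DTT, by fluorometry of E-GSH formation. Mean ± SEM, n = 3.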

[13] = tested on: Platelet; experiment: Inhibition of tumor cell-induced platelet secretion in human platelets assessed as inhibition of A549-induced ATP secretion at 1 to 5 uM by bioluminescent assay; format: functional, cell-based; settings: dose 1-5 µM; outline: as §3
[14] = tested on: Platelet; experiment: Inhibition of tumor cell-induced platelet secretion in human platelets assessed as inhibition of A549-induced PDGF secretion at 1 to 5 uM by ELISA; format: functional, cell-based; settings: dose 1-5 µM; outline: as §3
[15] = tested on: Platelet; experiment: Antiplatelet activity against tumor cells-stimulated human platelets assessed as inhibition of A549 cells-induced platelet aggregation at 2 uM by turbidometric aggregometry; format: functional, cell-based; outline: as §2
[16] = tested on: A549; experiment: Inhibition of platelet-enhanced cell growth in human A549 cells assessed as reduction in cell viability at 0.5 to 2 uM co-incubated with platelets for 48 hrs by trypan blue exclusion assay; format: functional, cell-based; settings: dose 0.5-2 µM
Outline: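 A549 cells (1 × 10^4/well) co-incubated with washed human platelets (1 × 10^7/well) in 0.375% plasma for 48 h at 37 °C, 5% CO2. After PBS washing, viable cancer cells counted by trypan blue exclusion. Mean ± SEM, at least three independent experiments.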

[17] = tested on: Platelet; experiment: Antiplatelet activity against tumor cells-stimulated human platelets assessed as inhibition of MDA-MB-231 cells-induced platelet aggregation at 2 uM by turbidometric aggregometry; format: functional, cell-based; outline: as §2
[18] = molecular target: T2, Protein disulfide-isomerase (Homo sapiens, UniProt P07237); experiment: Covalent inhibition of human recombinant PDI assessed as inhibition of E-GSH formation using Di-E-GSSG as substrate at 10 uM measured for 60 mins in presence of DTT and 1 mM GSH by fluorescence based analysis
Outline: (§4)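 Human rPDI incubated with compounds at 10 μM in the presence of DTT (5 μM) or GSH (1 mM). PDI activity read by Di-E-GSSG assay (E-GSH fluorescence). Mean ± SEM of three independent experiments.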
Target sequence in this assay (P07237 18-508 limits assumed): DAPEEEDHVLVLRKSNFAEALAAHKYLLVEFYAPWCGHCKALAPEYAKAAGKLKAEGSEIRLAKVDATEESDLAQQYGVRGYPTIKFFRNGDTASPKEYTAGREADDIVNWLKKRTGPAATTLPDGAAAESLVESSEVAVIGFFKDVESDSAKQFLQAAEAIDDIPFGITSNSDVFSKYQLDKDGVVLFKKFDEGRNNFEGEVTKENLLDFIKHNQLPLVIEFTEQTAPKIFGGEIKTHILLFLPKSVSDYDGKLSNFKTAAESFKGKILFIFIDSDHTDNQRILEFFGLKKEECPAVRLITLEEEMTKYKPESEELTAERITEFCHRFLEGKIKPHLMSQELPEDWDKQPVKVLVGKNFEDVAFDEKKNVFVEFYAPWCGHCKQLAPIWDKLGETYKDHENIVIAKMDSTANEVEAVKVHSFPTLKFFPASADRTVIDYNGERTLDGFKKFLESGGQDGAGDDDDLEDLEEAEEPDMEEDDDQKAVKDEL

[19] = tested on: Platelet; experiment: Antiplatelet activity against tumor cells-stimulated human platelets assessed as inhibition of RPMI-8226 cells-induced platelet aggregation at 2 uM by turbidometric aggregometry; format: functional, cell-based; outline: as §2
[20] = tested on: A549; experiment: Cytotoxicity against human A549 cells assessed as reduction in cell viability at 0.5 to 2 uM incubated for 48 hrs by trypan bue exclusion assay; format: functional, cell-based; settings: dose 0.5-2 µM
[21] = molecular target: T2, Protein disulfide-isomerase; experiment: Non-covalent inhibition of PDI (unknown origin) by GSSG fluorescence assay
Target sequence in this assay (P07237 whole entry): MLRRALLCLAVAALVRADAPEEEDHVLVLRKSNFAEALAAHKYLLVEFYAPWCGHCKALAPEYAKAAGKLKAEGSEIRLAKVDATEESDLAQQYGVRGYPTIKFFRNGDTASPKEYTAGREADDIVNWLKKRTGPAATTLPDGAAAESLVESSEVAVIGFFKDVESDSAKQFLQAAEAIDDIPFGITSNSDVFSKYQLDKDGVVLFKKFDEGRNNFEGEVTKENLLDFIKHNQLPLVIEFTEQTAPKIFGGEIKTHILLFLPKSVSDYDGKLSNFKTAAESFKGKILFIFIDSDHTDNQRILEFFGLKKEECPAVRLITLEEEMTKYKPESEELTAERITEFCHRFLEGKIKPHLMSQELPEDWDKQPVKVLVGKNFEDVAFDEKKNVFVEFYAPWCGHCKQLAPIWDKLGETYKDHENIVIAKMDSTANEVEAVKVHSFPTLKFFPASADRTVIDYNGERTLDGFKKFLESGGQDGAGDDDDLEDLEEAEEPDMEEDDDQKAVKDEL

[22] = molecular target: T2, Protein disulfide-isomerase; experiment: Non-covalent inhibition of human recombinant PDI assessed as inhibition of E-GSH formation using Di-E-GSSG as substrate at 10 uM measured for 60 mins in presence of DTT and 1 mM GSH by fluorescence based analysis; outline: as §4
Target sequence in this assay (P07237 18-508 limits assumed): as the sequence (P07237 18-508 limits assumed) above

[23] = molecular target: T2, Protein disulfide-isomerase; experiment: Covalent inhibition of PDI (unknown origin) by insulin aggregation assay
Target sequence in this assay (P07237 whole entry): as the sequence (P07237 whole entry) above

[24] = GSH reactivity in aqueous solution assessed as GSH-adduct formation at 400 uM incubated for 30 mins in presence of GSH by UPLC-MS analysis; format: physicochemical; settings: buffer, 0.5 h
Outline: (§5)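 Compounds (400 μM) incubated in water with or without GSH (4 mM) at 37 °C for 30 min. Diluted 1:1 with methanol, then analysed by UPLC-MS on a BEH C18 column (water/acetonitrile gradient, 0.4 mL/min, 40 °C) in positive/negative ion mode.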

[25] = molecular target: T2, Protein disulfide-isomerase; experiment: Covalent inhibition of PDI (unknown origin) by GSSG fluorescence assay
Target sequence in this assay (P07237 whole entry): as above

[26] = tested on: RPMI-8226; experiment: Cytotoxicity against human RPMI-8226 cells assessed as reduction in cell viability at 0.001 to 10 uM incubated for 72 hrs by resazurin assay; format: functional, cell-based; settings: dose 0.001-10 µM
Outline: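 RPMI8226 cells exposed to compounds for 72 h at 37 °C, 5% CO2 with DMSO control; viability measured by resazurin assay, n = 4.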

[27] = tested on: Platelet; experiment: Inhibition of tumor cell-induced platelet secretion in human platelets assessed as inhibition of A549-induced PDGF secretion at 1 uM by ELISA; format: functional, cell-based; outline: as §3
[28] = tested on: Platelet; experiment: Antiplatelet activity against tumor cells-stimulated human platelets assessed as inhibition of A549 cells-induced platelet aggregation at 1 uM by turbidometric aggregometry; format: functional, cell-based; outline: as §2
[29] = tested on: Platelet; experiment: Inhibition of tumor cell-induced platelet secretion in human platelets assessed as inhibition of A549-induced ATP secretion at 1 uM by bioluminescent assay; format: functional, cell-based; outline: as §3
[30] = tested on: Platelet; experiment: Antiplatelet activity against tumor cells-stimulated human platelets assessed as inhibition of MDA-MB-231 cells-induced platelet aggregation at 1 uM by turbidometric aggregometry; format: functional, cell-based; outline: as §2
[31] = tested on: Platelet; experiment: Antiplatelet activity against tumor cells-stimulated human platelets assessed as inhibition of RPMI-8226 cells-induced platelet aggregation at 1 uM by turbidometric aggregometry; format: functional, cell-based; outline: as §2
[32] = tested on: U-87 MG; experiment: Cytotoxicity against human U87 cells assessed as reduction in cell viability incubated for 24 hrs by resazurin assay; format: functional, cell-based, U-87MG ATCC; outline: as §1
[33] = Stability of the compound in aqueous solution at 400 uM measured after 30 mins by UPLC-MS analysis; format: physicochemical; settings: buffer, 0.5 h; outline: as §5

IC50 [9]: > 200 µM
Structure (SMILES): CC(=O)Oc1ccccc1C(=O)O [ASPIRIN]
Activity [6]: inactive
Activity [7]: inactive
inhibition [8]: inactive
inhibition [10]: inactive
Activity [11]: inactive

IC50 [12]: 4.01 µM
inhibition [18]: Active
Structure (SMILES): CC(=O)OC[C@H]1O[C@H](OC2=CC(=O)c3cccc(O)c3C2=O)[C@H](OC(C)=O)[C@@H](OC(C)=O)[C@@H]1OC(C)=O
inhibition [13]: Active
inhibition [14]: Active
Activity [15]: Active
inhibition [16]: Active
Activity [17]: Active
Activity [19]: Active
Activity [20]: inactive

IC50 [23]: 1.7 µM
Structure (SMILES): C#CCCCNC(=O)[C@@H](CCNC(=O)[C@H](Cc1ccccc1)NC(=O)OC(C)(C)C)Cc1ccc(OS(=O)(=O)C=C)cc1

inhibition [18]: Active
Structure (SMILES): CC(=O)O[C@@H]1O[C@H](CSC2=CC(=O)c3cccc(O)c3C2=O)[C@@H](OC(C)=O)[C@H](OC(C)=O)[C@H]1OC(C)=O
inhibition [13]: Active
inhibition [14]: Active
Activity [15]: Active
IC50 [32]: > 20 µM
inhibition [16]: Active
Activity [17]: Active
Activity [19]: Active
Activity [20]: inactive

IC50 [23]: 10 µM
Structure (SMILES): C#CC(=O)N(c1ccc(OC)cc1OC)C(C(=O)NCC(=O)OCC)c1cccs1 (stereo unspecified)

inhibition [18]: Active
Structure (SMILES): COc1cccc(SC2=CC(=O)c3cccc(O)c3C2=O)c1

The next lines start with the molecule.

Structure (SMILES): CC(C)(C)CN(C(=O)CCl)C1CCS(=O)(=O)C1 (stereo unspecified)
IC50 [1]: Not Active
Activity [2]: inactive
IC50 [3]: Not Active
Activity [4]: inactive
IC50 [5]: Not Active

Structure (SMILES): O=c1c(O[C@@H]2O[C@H](CO)[C@@H](O)[C@H](O)[C@H]2O)c(-c2ccc(O)c(O)c2)oc2cc(O)cc(O)c12 [ISOQUERCETIN]
IC50 [21]: 7.1 µM
inhibition [22]: Active

Structure (SMILES): CC(=O)OC[C@H]1O[C@@H](SC2=C(c3ccc(O)cc3O)C(=O)c3c(O)cccc3C2=O)[C@H](OC(C)=O)[C@@H](OC(C)=O)[C@@H]1OC(C)=O
Activity [24]: Active
inhibition [18]: Active

Structure (SMILES): COc1ccc(N2C(=O)/C(=C\c3ccc([N+](=O)[O-])s3)SC2=S)cc1
IC50 [25]: 2900 nM
Activity [26]: Active

Structure (SMILES): CCCSc1nc(N[C@@H]2C[C@H]2c2ccc(F)c(F)c2)c2nnn([C@@H]3C[C@H](OCCO)[C@@H](O)[C@H]3O)c2n1
inhibition [27]: inactive
Activity [28]: inactive
inhibition [29]: inactive
Activity [30]: inactive
Activity [31]: inactive

Structure (SMILES): COc1ccc(SC2=C(c3ccc(O)cc3O)C(=O)c3c(O)cccc3C2=O)cc1
Stability [33]: Stable
inhibition [22]: Active
Activity [24]: Not Active

From ChEMBL document CHEMBL5385922 (J Med Chem, 2024)
